According to ChEMBL document CHEMBL3870305, “Synthesis, biological evaluation and molecular modeling studies of imidazo[1,2-a]pyridines derivatives as protein kinase inhibitors” (Eur J Med Chem, 2016):
The source made the active and inactive calls. No cut-off for these calls is given here.

How the values were obtained:
CLK1 (Mus musculus) [1] = assay: Inhibition of CLK1 (unknown origin)
[2] = target: Glycogen synthase kinase-3 alpha/beta (Sus scrofa); assay: Inhibition of GSK-3 alpha/beta (unknown origin)
[3] = target: Casein kinase I delta/epsilon (Sus scrofa); assay: Inhibition of CK1 delta/epsilon (unknown origin)
[4] = target: DYRK1A (Rattus norvegicus); assay: Inhibition of DYRK1A (unknown origin)
[5] = target: Cyclin-dependent kinase 1/cyclin B1 (Homo sapiens) (UniProt P06493+P14635); assay: Inhibition of full length recombinant human CDK1/CyclinB1 expressed in baculovirus infected Sf9 insect cells at 10 uM using histone H1 as substrate in presence of gamma[33P]ATP
Sequence of Cyclin-dependent kinase 1/cyclin B1 (Homo sapiens) (P06493 whole entry, looked up): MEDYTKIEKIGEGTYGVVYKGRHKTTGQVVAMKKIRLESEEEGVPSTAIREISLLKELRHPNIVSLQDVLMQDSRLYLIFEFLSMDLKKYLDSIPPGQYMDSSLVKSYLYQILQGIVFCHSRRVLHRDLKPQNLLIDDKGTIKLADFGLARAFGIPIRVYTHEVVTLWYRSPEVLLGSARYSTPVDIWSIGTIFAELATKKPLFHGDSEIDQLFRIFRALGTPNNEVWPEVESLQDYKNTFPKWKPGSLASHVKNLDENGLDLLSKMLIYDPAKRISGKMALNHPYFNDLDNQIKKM
Sequence of Cyclin-dependent kinase 1/cyclin B1 (Homo sapiens) (P14635 whole entry, looked up): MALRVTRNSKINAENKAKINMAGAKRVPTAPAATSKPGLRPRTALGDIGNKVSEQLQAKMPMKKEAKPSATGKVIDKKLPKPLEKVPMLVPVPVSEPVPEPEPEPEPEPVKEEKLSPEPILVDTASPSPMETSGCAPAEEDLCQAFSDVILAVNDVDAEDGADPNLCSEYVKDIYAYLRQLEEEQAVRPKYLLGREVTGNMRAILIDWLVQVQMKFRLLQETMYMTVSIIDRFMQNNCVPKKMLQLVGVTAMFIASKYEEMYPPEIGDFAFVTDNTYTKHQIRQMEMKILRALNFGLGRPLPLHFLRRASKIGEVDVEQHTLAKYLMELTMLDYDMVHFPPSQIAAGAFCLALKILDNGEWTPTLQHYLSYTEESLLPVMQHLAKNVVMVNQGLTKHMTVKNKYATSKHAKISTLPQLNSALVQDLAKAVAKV
Method in brief: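 Buffer G (40 mM Tris pH 7.5, 20 mM MgCl2, 0.1 mg/ml BSA) with 0.8 µg/µl histone H1 and 15 µM [γ-33P]ATP. Compound tested at 10 µM; activity as % of the no-inhibitor control; n = 2, mean ± range.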

[6] = target: CDK9/cyclin T1 (Homo sapiens) (UniProt O60563+P50750); assay: Inhibition of full length recombinant human CDK9/CyclinT expressed in baculovirus infected Sf9 insect cells at 10 uM using YSPTSPSYSPTSPSYSPTSPSKKKK as substrate in presence of gamma[33P]ATP
[7] = target: Cyclin-dependent kinase 5/CDK5 activator 1 (Homo sapiens) (UniProt Q00535+Q15078); assay: Inhibition of full length recombinant human CDK5/p25 expressed in bacteria at 10 uM using histone H1 as substrate in presence of gamma[33P]ATP
Sequence of Cyclin-dependent kinase 5/CDK5 activator 1 (Homo sapiens) (Q00535 whole entry): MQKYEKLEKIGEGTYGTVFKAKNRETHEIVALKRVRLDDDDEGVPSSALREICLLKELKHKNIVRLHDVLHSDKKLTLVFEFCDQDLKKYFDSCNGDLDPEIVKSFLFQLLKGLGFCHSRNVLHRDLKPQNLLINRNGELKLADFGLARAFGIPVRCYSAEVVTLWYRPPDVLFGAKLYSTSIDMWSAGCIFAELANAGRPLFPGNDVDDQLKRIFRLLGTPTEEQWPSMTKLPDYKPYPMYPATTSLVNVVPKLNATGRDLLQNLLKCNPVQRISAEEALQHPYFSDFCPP
Sequence of Cyclin-dependent kinase 5/CDK5 activator 1 (Homo sapiens) (Q15078 99-307 partner limits assumed): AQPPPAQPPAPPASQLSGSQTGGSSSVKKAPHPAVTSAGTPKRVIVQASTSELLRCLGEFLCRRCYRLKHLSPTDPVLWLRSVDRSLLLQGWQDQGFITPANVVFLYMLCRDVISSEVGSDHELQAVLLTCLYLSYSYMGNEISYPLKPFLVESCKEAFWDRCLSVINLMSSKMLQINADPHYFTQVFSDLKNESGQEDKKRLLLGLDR
Method in brief: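 Buffer B (25 mM MOPS pH 7, β-glycerophosphate, p-nitrophenyl-phosphate, EGTA, 15 mM MgCl2, DTT, orthovanadate) with 0.8 µg/µl histone H1 and 15 µM [γ-33P]ATP. Compound tested at 10 µM; activity as % of the no-inhibitor control; n = 2, mean ± range.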

[8] = target: CDK2/Cyclin A2 (Homo sapiens) (UniProt P24941+P20248); assay: Inhibition of full length human CDK2/CyclinA at 10 uM using histone H1 as substrate in presence of gamma[33P]ATP; type: protein-complex assay
CLK1 (Mus musculus) [9] = assay: Inhibition of CLK1 (unknown origin) at 10 uM in presence of gamma[33P]ATP relative to control
[10] = test system: DYRK1A (Rattus norvegicus); assay: Inhibition of DYRK1A (unknown origin) at 10 uM in presence of gamma[33P]ATP relative to control
[11] = target: Dual specificity protein kinase CLK1 (Mus musculus) (UniProt P22518); assay: Competitive inhibition of full length recombinant mouse CLK1 expressed in bacteria using GRSRSRSRSRSR peptide as substrate in presence of varying levels of ATP by double-reciprocal method
Sequence of Dual specificity protein kinase CLK1 (Mus musculus) (P22518 whole entry, looked up): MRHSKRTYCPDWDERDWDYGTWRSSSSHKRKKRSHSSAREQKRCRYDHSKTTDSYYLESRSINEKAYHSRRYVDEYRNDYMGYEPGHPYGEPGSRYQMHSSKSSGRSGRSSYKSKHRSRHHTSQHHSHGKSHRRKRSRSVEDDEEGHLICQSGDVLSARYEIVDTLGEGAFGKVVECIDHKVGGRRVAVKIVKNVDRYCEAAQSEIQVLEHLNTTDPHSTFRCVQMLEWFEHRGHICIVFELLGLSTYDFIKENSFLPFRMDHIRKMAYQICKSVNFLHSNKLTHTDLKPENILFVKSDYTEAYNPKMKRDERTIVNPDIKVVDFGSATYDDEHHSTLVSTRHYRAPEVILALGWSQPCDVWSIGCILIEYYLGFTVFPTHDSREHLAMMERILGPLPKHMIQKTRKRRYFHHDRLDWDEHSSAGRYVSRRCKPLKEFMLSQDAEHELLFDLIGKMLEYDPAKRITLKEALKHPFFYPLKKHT

Structure (SMILES) | IC50 (CLK1 (Mus musculus) [1]) [µM] | IC50 [2] [µM] | IC50 [3] [µM] | IC50 [4] [µM] | inhibition [5] | inhibition [6] | inhibition [7] | inhibition [8] | inhibition (CLK1 (Mus musculus) [9]) [%] | inhibition [10] [%] | inhibition [11]
Oc1ccc(-c2cn3cc(Cl)ccc3n2)cc1 | > 10 | > 10 | > 10 | > 10 | – | – | – | – | – | – | –
COc1cccc(-c2cn3cc(Cl)ccc3n2)c1 | > 10 | > 10 | > 10 | > 10 | – | – | – | – | – | – | –
NC(=O)c1cc(-c2cn3cc(Cl)ccc3n2)ccc1O | – | – | – | – | Active | Active | Active | Active | – | – | –
NC(=O)c1cc(-c2cn3ccccc3n2)ccc1O | 1 | > 10 | > 10 | 4 | – | – | – | – | > 50 | > 50 | –
COc1cc(-c2cn3cc(Cl)ccc3n2)cc(OC)c1OC | > 10 | > 10 | > 10 | > 10 | – | – | – | – | – | – | –
COc1cc(OC)cc(-c2cn3cc(Cl)ccc3n2)c1 | > 10 | > 10 | > 10 | > 10 | – | – | – | – | – | – | –
NC(=O)c1cc(-c2cn3cc(-c4ccc([N+](=O)[O-])cc4)ccc3n2)ccc1O | > 10 | > 10 | > 10 | > 10 | – | – | – | – | – | – | –

Further lines, results first:

IC50 (CLK1 (Mus musculus) [1]) [µM] | IC50 [2] [µM] | IC50 [3] [µM] | IC50 [4] [µM] | inhibition [5] | inhibition [6] | inhibition [7] | inhibition [8] | inhibition (CLK1 (Mus musculus) [9]) [%] | inhibition [10] [%] | inhibition [11] | Structure (SMILES)
1.4 | > 10 | > 10 | 4.7 | – | – | – | – | > 50 | > 50 | – | NC(=O)c1cc(-c2cn3cc(F)ccc3n2)ccc1O
> 10 | > 10 | > 10 | > 10 | – | – | – | – | – | – | – | NC(=O)c1cc(-c2cn3cc(N)ccc3n2)ccc1O
0.7 | > 10 | > 10 | 2.6 | Active | Active | Active | Active | > 50 | > 50 | Active | NC(=O)c1cc(-c2cn3cc(Br)ccc3n2)ccc1O
– | – | – | – | Active | Active | Active | Active | – | – | – | NC(=O)c1cc(-c2cn3cc(O)ccc3n2)ccc1O
